Measured values: ChEMBL document CHEMBL1240405, “Activity of a new cephalosporin, CXA-101 (FR264205), against beta-lactam-resistant Pseudomonas aeruginosa mutants selected in vitro and after antipseudomonal treatment of intensive care unit patients” (2010)
Converted amounts (≈) assume the structure as drawn.

Legend:
Format in all cases: functional
Pseudomonas aeruginosa [1] = test: Antimicrobial activity against beta-lactam resistant Pseudomonas aeruginosa PAOD2 harboring oprD spontaneous mutant and deficient in ampD gene by selected in vitro after antipseudomonal treatment of intensive care unit patient by broth microdilution method
How it was run: (§1)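 Broth microdilution MICs per CLSI M100-S18, over 0.12 to 256 μg/ml. Strains are PAO1 and its mutants. oprD mutants were selected overnight on Mueller-Hinton agar with 4 μg/ml imipenem, passaged antibiotic-free, then confirmed by oprD amplification and sequencing. PAO1 and ATCC 27853 were run alongside as quality controls.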

Pseudomonas aeruginosa [2] = test: Antimicrobial activity against beta-lactam resistant Pseudomonas aeruginosa PAOD1 harboring oprD spontaneous mutant selected in vitro after antipseudomonal treatment of intensive care unit patient by broth microdilution method; how it was run: as §1
Pseudomonas aeruginosa [3] = test: Antimicrobial activity against beta-lactam resistant Pseudomonas aeruginosa PAOD3 harboring oprD spontaneous mutant selected in vitro after antipseudomonal treatment of intensive care unit patient by broth microdilution method; how it was run: as §1
Pseudomonas aeruginosa [4] = test: Antimicrobial activity against beta-lactam resistant beta-lactam resistant Pseudomonas aeruginosa PAOD3 harboring oprD spontaneous mutant and deficient in ampD gene selected in vitro after antipseudomonal treatment of intensive care unit patient by broth microdilution method; how it was run: as §1
Pseudomonas aeruginosa [5] = test: Antimicrobial activity against beta-lactam resistant Pseudomonas aeruginosa PAO1 by broth microdilution method; how it was run: as §1
Pseudomonas aeruginosa [6] = test: Antimicrobial activity against beta-lactam resistant Pseudomonas aeruginosa PAO1 deficient in ampD and dacB gene selected in vitro after antipseudomonal treatment of intensive care unit patient by broth microdilution method; how it was run: as §1
Pseudomonas aeruginosa [7] = test: Antimicrobial activity against beta-lactam resistant Pseudomonas aeruginosa PAOD1 harboring oprD spontaneous mutant and deficient in dacB gene selected in vitro after antipseudomonal treatment of intensive care unit patient by broth microdilution method; how it was run: as §1
Pseudomonas aeruginosa [8] = test: Antimicrobial activity against beta-lactam resistant Pseudomonas aeruginosa PA01 deficient in dacB gene by broth microdilution method; how it was run: as §1
Pseudomonas aeruginosa [9] = test: Antimicrobial activity against beta-lactam resistant Pseudomonas aeruginosa PAOD3 harboring oprD spontaneous mutant and deficient in dacB gene selected in vitro after antipseudomonal treatment of intensive care unit patient by broth microdilution method; how it was run: as §1
Pseudomonas aeruginosa [10] = test: Antimicrobial activity against beta-lactam resistant Pseudomonas aeruginosa PAOD2 harboring oprD spontaneous mutant and deficient in dacB gene selected in vitro after antipseudomonal treatment of intensive care unit patient by broth microdilution method; how it was run: as §1
Pseudomonas aeruginosa [11] = test: Antimicrobial activity against beta-lactam resistant Pseudomonas aeruginosa PAO1 deficient in ampD and ampDh3 gene selected in vitro after antipseudomonal treatment of intensive care unit patient by broth microdilution method; how it was run: as §1
Pseudomonas aeruginosa [12] = test: Antimicrobial activity against beta-lactam resistant Pseudomonas aeruginosa PAOD2 harboring oprD spontaneous mutant selected in vitro after antipseudomonal treatment of intensive care unit patient by broth microdilution method; how it was run: as §1
Pseudomonas aeruginosa [13] = test: Antimicrobial activity against beta-lactam resistant Pseudomonas aeruginosa PAO1 deficient in ampD gene selected in vitro after antipseudomonal treatment of intensive care unit patient by broth microdilution method; how it was run: as §1
Pseudomonas aeruginosa [14] = test: Antimicrobial activity against beta-lactam resistant Pseudomonas aeruginosa PAOD1 harboring oprD spontaneous mutant and deficient in ampD gene selected in vitro after antipseudomonal treatment of intensive care unit patient by broth microdilution method; how it was run: as §1
Pseudomonas aeruginosa [15] = test: Antimicrobial activity against beta-lactam resistant Pseudomonas aeruginosa PAO1 deficient in ampD, […] gene selected in vitro after antipseudomonal treatment of intensive care unit patient by broth microdilution method; how it was run: as §1
Pseudomonas aeruginosa [16] = test: Antimicrobial activity against Ceftazidime resistant Pseudomonas aeruginosa clinical isolate selected in vitro after antipseudomonal treatment of intensive care unit patient by broth microdilution method
How it was run: (§2)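 MICs by standard CLSI broth microdilution (M100-S18) at 0.12 to 256 μg/ml. The isolates are sequential P. aeruginosa isolates that emerged during antipseudomonal therapy of patients in a Spanish ICU (2002–2003). P. aeruginosa PAO1 and ATCC 27853 were run in parallel for quality control.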

Pseudomonas aeruginosa [17] = test: Antimicrobial activity against PIP-tazobactam resistant Pseudomonas aeruginosa clinical isolate selected in vitro after antipseudomonal treatment of intensive care unit patient by broth microdilution method; how it was run: as §2
Pseudomonas aeruginosa [18] = test: Antimicrobial activity against Pseudomonas aeruginosa by after 18-20 hrs agar dilution method
Pseudomonas aeruginosa [19] = test: Antimicrobial activity against cefipime resistant Pseudomonas aeruginosa clinical isolate selected in vitro after antipseudomonal treatment of intensive care unit patient by broth microdilution method; how it was run: as §2
Pseudomonas aeruginosa [20] = test: Antimicrobial activity against Imipenem resistant Pseudomonas aeruginosa clinical isolate selected in vitro after antipseudomonal treatment of intensive care unit patient by broth microdilution method; how it was run: as §2
Pseudomonas aeruginosa [21] = test: Antimicrobial activity against extended spectrum beta-lactamase producing Pseudomonas aeruginosa isolates by broth microdilution method
Pseudomonas aeruginosa [22] = test: Antimicrobial activity against Pseudomonas aeruginosa AmpC overexpressing clinical isolate selected in vitro after antipseudomonal treatment of intensive care unit patient by broth microdilution method; how it was run: as §2
Pseudomonas aeruginosa [23] = test: Antimicrobial activity against pan-beta-lactam resistant Pseudomonas aeruginosa clinical isolate selected in vitro after antipseudomonal treatment of intensive care unit patient by broth microdilution method; how it was run: as §2
Pseudomonas aeruginosa [24] = test: Antimicrobial activity against meropenem resistant Pseudomonas aeruginosa clinical isolate selected in vitro after antipseudomonal treatment of intensive care unit patient by broth microdilution method; how it was run: as §2
Pseudomonas aeruginosa [25] = test: Antimicrobial activity against ciprofloxacin resistant Pseudomonas aeruginosa clinical isolate selected in vitro after antipseudomonal treatment of intensive care unit patient by broth microdilution method; how it was run: as §2
Pseudomonas aeruginosa [26] = test: Antimicrobial activity against Pseudomonas aeruginosa clinical isolate selected in vitro after antipseudomonal treatment of intensive care unit patient by broth microdilution method; how it was run: as §2
Pseudomonas aeruginosa [27] = test: Antimicrobial activity against metallo beta-lactamase producing Pseudomonas aeruginosa isolates
Pseudomonas aeruginosa [28] = test: Antimicrobial activity against cefipime resistant Pseudomonas aeruginosa by microdilution method
Pseudomonas aeruginosa [29] = test: Antimicrobial activity against cefipime resistant Pseudomonas aeruginosa overexpressing MexXY-OprM gene by microdilution method
Pseudomonas aeruginosa [30] = test: Antimicrobial activity against multidrug resistant Pseudomonas aeruginosa clinical isolate selected in vitro after antipseudomonal treatment of intensive care unit patient by broth microdilution method; how it was run: as §2
Pseudomonas aeruginosa [31] = test: Antimicrobial activity against Pseudomonas aeruginosa clinical isolate assessed as resistant isolates selected in vitro after antipseudomonal treatment of intensive care unit patient by CLSI method

## CCN1CCN(C(=O)N[C@@H](C(=O)N[C@@H]2C(=O)N3[C@@H]2SC(C)(C)[C@@H]3C(=O)O)c2ccccc2)C(=O)C1=O [PIPERACILLIN]
Pseudomonas aeruginosa [1]
  MIC: 32 µg/mL (≈ 61.8 µM)
Pseudomonas aeruginosa [2]
  MIC: > 256 µg/mL
Pseudomonas aeruginosa [3]
  MIC: 4 µg/mL (≈ 7.73 µM)
Pseudomonas aeruginosa [4]
  MIC: 64 µg/mL (≈ 124 µM)
Pseudomonas aeruginosa [5]
  MIC: 4 µg/mL (≈ 7.73 µM)
Pseudomonas aeruginosa [6]
  MIC: 64 µg/mL (≈ 124 µM)
Pseudomonas aeruginosa [7]
  MIC: 64 µg/mL (≈ 124 µM)
Pseudomonas aeruginosa [8]
  MIC: 64 µg/mL (≈ 124 µM)
Pseudomonas aeruginosa [9]
  MIC: 64 µg/mL (≈ 124 µM)
Pseudomonas aeruginosa [10]
  MIC: 64 µg/mL (≈ 124 µM)
Pseudomonas aeruginosa [11]
  MIC: 128 µg/mL (≈ 247 µM)
Pseudomonas aeruginosa [12]
  MIC: 4 µg/mL (≈ 7.73 µM)
Pseudomonas aeruginosa [13]
  MIC: 16 µg/mL (≈ 30.9 µM)
Pseudomonas aeruginosa [14]
  MIC: 4 µg/mL (≈ 7.73 µM)
Pseudomonas aeruginosa [15]
  MIC: 64 µg/mL (≈ 124 µM)

## Cn1c(N)c(NC(=O)NCCN)c[n+]1CC1=C(C(=O)O)N2C(=O)[C@@H](NC(=O)/C(=N\OC(C)(C)C(=O)[O-])c3nsc(N)n3)[C@H]2SC1 [CEFTOLOZANE]
Pseudomonas aeruginosa [1]
  MIC: 0.5 µg/mL (≈ 0.75 µM)
Pseudomonas aeruginosa [16]
  GM MIC: 0.94 µg/mL
  MIC50: 1 µg/mL (≈ 1.5 µM)
  MIC90: 4 µg/mL (≈ 6 µM)
Pseudomonas aeruginosa [17]
  GM MIC: 1.59 µg/mL
  MIC50: 1 µg/mL
  MIC90: 4 µg/mL
Pseudomonas aeruginosa [2]
  MIC: 0.5 µg/mL (≈ 0.75 µM)
Pseudomonas aeruginosa [3]
  MIC: 0.5 µg/mL (≈ 0.75 µM)
Pseudomonas aeruginosa [4]
  MIC: 0.5 µg/mL (≈ 0.75 µM)
Pseudomonas aeruginosa [5]
  MIC: 0.5 µg/mL (≈ 0.75 µM)
Pseudomonas aeruginosa [6]
  MIC: 2 µg/mL (≈ 3 µM)
Pseudomonas aeruginosa [18]
  Ratio: -0.5
Pseudomonas aeruginosa [7]
  MIC: 0.5 µg/mL (≈ 0.75 µM)
Pseudomonas aeruginosa [19]
  GM MIC: 0.91 µg/mL
  MIC50: 1 µg/mL (≈ 1.5 µM)
  MIC90: 4 µg/mL (≈ 6 µM)
Pseudomonas aeruginosa [20]
  GM MIC: 0.84 µg/mL
  MIC50: 0.5 µg/mL (≈ 0.75 µM)
  MIC90: 4 µg/mL (≈ 6 µM)
Pseudomonas aeruginosa [21]
  MIC: > 8 µg/mL
Pseudomonas aeruginosa [22]
  MIC: 0.71 µg/mL (≈ 1.06 µM)
  MIC50: 1 µg/mL (≈ 1.5 µM)
  MIC90: 4 µg/mL (≈ 6 µM)
Pseudomonas aeruginosa [8]
  MIC: 1 µg/mL (≈ 1.5 µM)
Pseudomonas aeruginosa [23]
  MIC: 2.53 µg/mL (≈ 3.79 µM)
Pseudomonas aeruginosa [9]
  MIC: 0.5 µg/mL (≈ 0.75 µM)
Pseudomonas aeruginosa [24]
  GM MIC: 0.86 µg/mL
  MIC50: 0.5 µg/mL (≈ 0.75 µM)
  MIC90: 4 µg/mL (≈ 6 µM)
Pseudomonas aeruginosa [10]
  MIC: 0.5 µg/mL (≈ 0.75 µM)
Pseudomonas aeruginosa [25]
  MIC: 0.88 µg/mL (≈ 1.32 µM)
  MIC50: 1 µg/mL (≈ 1.5 µM)
  MIC90: 4 µg/mL (≈ 6 µM)
Pseudomonas aeruginosa [26]
  MIC50: 0.5 µg/mL (≈ 0.75 µM)
  MIC80: 0.53 µg/mL (≈ 0.795 µM)
  MIC90: 2 µg/mL (≈ 3 µM)
Pseudomonas aeruginosa [11]
  MIC: 1 µg/mL (≈ 1.5 µM)
Pseudomonas aeruginosa [12]
  MIC: 0.5 µg/mL (≈ 0.75 µM)
Pseudomonas aeruginosa [13]
  MIC: 0.5 µg/mL (≈ 0.75 µM)
Pseudomonas aeruginosa [27]
  Ratio: 0.25
Pseudomonas aeruginosa [14]
  MIC: 0.5 µg/mL (≈ 0.75 µM)
Pseudomonas aeruginosa [28]
  MIC: 1 µg/mL (≈ 1.5 µM)
Pseudomonas aeruginosa [29]
  MIC: 1 µg/mL (≈ 1.5 µM)
Pseudomonas aeruginosa [15]
  MIC: 1 µg/mL (≈ 1.5 µM)
Pseudomonas aeruginosa [30]
  MIC: 1.83 µg/mL (≈ 2.74 µM)

## C[C@@H](O)[C@H]1C(=O)N2C(C(=O)O)=C(S[C@@H]3CN[C@H](C(=O)N(C)C)C3)[C@H](C)[C@H]12 [MEROPENEM]
Pseudomonas aeruginosa [31]
  Activity: 52%
Pseudomonas aeruginosa [1]
  MIC: 8 µg/mL (≈ 20.9 µM)
Pseudomonas aeruginosa [2]
  MIC: 1 µg/mL (≈ 2.61 µM)
Pseudomonas aeruginosa [3]
  MIC: 2 µg/mL (≈ 5.22 µM)
Pseudomonas aeruginosa [4]
  MIC: 8 µg/mL (≈ 20.9 µM)
Pseudomonas aeruginosa [5]
  MIC: 0.5 µg/mL (≈ 1.3 µM)
Pseudomonas aeruginosa [6]
  MIC: 2 µg/mL (≈ 5.22 µM)
Pseudomonas aeruginosa [7]
  MIC: 4 µg/mL (≈ 10.4 µM)
Pseudomonas aeruginosa [8]
  MIC: 0.5 µg/mL (≈ 1.3 µM)
Pseudomonas aeruginosa [9]
  MIC: 4 µg/mL (≈ 10.4 µM)
Pseudomonas aeruginosa [10]
  MIC: 4 µg/mL (≈ 10.4 µM)
Pseudomonas aeruginosa [11]
  MIC: 2 µg/mL (≈ 5.22 µM)
Pseudomonas aeruginosa [12]
  MIC: 2 µg/mL (≈ 5.22 µM)
Pseudomonas aeruginosa [13]
  MIC: 2 µg/mL (≈ 5.22 µM)
Pseudomonas aeruginosa [14]
  MIC: 8 µg/mL (≈ 20.9 µM)
Pseudomonas aeruginosa [15]
  MIC: 1 µg/mL (≈ 2.61 µM)

## C[C@@H](O)[C@H]1C(=O)N2C(C(=O)O)=C(SCCNC=N)C[C@H]12 [IMIPENEM ANHYDROUS]
Pseudomonas aeruginosa [31]
  Activity: 57%
Pseudomonas aeruginosa [1]
  MIC: 16 µg/mL (≈ 53.4 µM)
Pseudomonas aeruginosa [2]
  MIC: 16 µg/mL (≈ 53.4 µM)
Pseudomonas aeruginosa [3]
  MIC: 16 µg/mL (≈ 53.4 µM)
Pseudomonas aeruginosa [4]
  MIC: 16 µg/mL (≈ 53.4 µM)
Pseudomonas aeruginosa [5]
  MIC: 2 µg/mL (≈ 6.68 µM)
Pseudomonas aeruginosa [6]
  MIC: 2 µg/mL (≈ 6.68 µM)
Pseudomonas aeruginosa [7]
  MIC: 16 µg/mL (≈ 53.4 µM)
Pseudomonas aeruginosa [8]
  MIC: 2 µg/mL (≈ 6.68 µM)
Pseudomonas aeruginosa [9]
  MIC: 16 µg/mL (≈ 53.4 µM)
Pseudomonas aeruginosa [10]
  MIC: 16 µg/mL (≈ 53.4 µM)
Pseudomonas aeruginosa [11]
  MIC: 2 µg/mL (≈ 6.68 µM)
Pseudomonas aeruginosa [12]
  MIC: 8 µg/mL (≈ 26.7 µM)
Pseudomonas aeruginosa [13]
  MIC: 2 µg/mL (≈ 6.68 µM)
Pseudomonas aeruginosa [14]
  MIC: 16 µg/mL (≈ 53.4 µM)
Pseudomonas aeruginosa [15]
  MIC: 1 µg/mL (≈ 3.34 µM)
